{
  "source": "paper PMC3628437",
  "about": "(Antiviral research, 2013)",
  "key": {"hepatitis B virus (HBV)": {"tested_on": "hepatitis B virus (HBV)", "assay": "Real-time immune-absorbance PCR", "type": "cell-based", "conditions": "for Reduction of HBV virion levels in culture medium / Fold HBV reduction: G2.215 cells; for Reduction of HBV virion levels in culture medium: 5μM; for Fold HBV reduction: 10 μM compound, HBV DNA in culture medium by IA-PCR"}, "HBV replication [1]": {"tested_on": "HBV replication", "assay": "Southern blot of cellular HBV replication intermediates in G2.215 cells", "type": "cell-based, hepatitis B virus", "conditions": "any concentration tested", "method_in_brief": "(§1)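 Cytoplasmic core DNA: one 6-well-plate well lysed 10 min at 37°C in Tris-EDTA pH 8.0 with NP40/sucrose. Nuclei removed; capsids PEG8000/NaCl-precipitated 2 h at 4°C, pronase/SDS-digested 1 h at 37°C, phenol-extracted, ethanol-precipitated. Half run on 1.5% agarose, depurinated, denatured, neutralised, blotted and probed with α-32P-UTP HBV probe for RC, DSL and SS forms. HepDE19 tet-free 5 days before dosing; G2.215 kept in G418.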"}, "feline herpesvirus-1": {"tested_on": "feline herpesvirus-1", "conditions": "ref Romanowski et al., 1999; Storey et al., 2002; cited from earlier work"}, "[2]": {"tested_on": "HBV large surface protein (LHBs)", "assay": "Western blot of LHBs-containing HBV particles in G2.215 culture medium", "type": "cell-based, hepatitis B virus", "conditions": "G2.215 cells, 10 or 20μM, 6 day treatment"}, "equine herpesvirus-4": {"tested_on": "equine herpesvirus-4", "conditions": "ref Romanowski et al., 1999; Storey et al., 2002; cited from earlier work"}, "influenza virus": {"tested_on": "influenza virus", "conditions": "ref Mekler et al., 1969; cited from earlier work"}, "HBV virions": {"tested_on": "HBV virions", "type": "cell-based, hepatitis B virus", "conditions": "HepDE19 cells, 5 day treatment", "method_in_brief": "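HepDE19 cells (DMEM/F12, 10% FBS, tetracycline-suppressed) were switched to tet-free medium for 5 days, then dosed for 5 days at several concentrations (0.5% DMSO final). Virions from 1ml clarified medium were precipitated with 10% PEG8000 (final), 1 h at 4°C, pelleted and dissolved in TNE pH7.4. Run on non-denaturing 1% agarose to separate virions from naked nucleocapsids, then blotted and hybridized with labeled HBV probe.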"}, "HBV replication [3]": {"tested_on": "HBV replication", "assay": "Southern blot of cellular HBV DNA in HepDE19 cells", "type": "cell-based, hepatitis B virus", "conditions": "up to 10 μM", "method_in_brief": "as §1"}, "Varicella Zoster Virus": {"tested_on": "Varicella Zoster Virus", "conditions": "ref Mekler et al., 1969; cited from earlier work"}},
  "data": [
    {"smiles": "Nc1ccn([C@@H]2CS[C@H](CO)O2)c(=O)n1", "note": "[lamivudine]", "values": [
      {"measurement": "CT of medium from treated G2.215 cells", "setting": "hepatitis B virus (HBV); 30μM, 6 days, carrier alone CT ~26 undiluted", "value": "30–31 CT"}
    ]},
    {"smiles": "CCCOc1ccc(C(=O)OCCN(CC)CC)cc1N", "note": "[Proparacaine]", "values": [
      {"measurement": "Level of relaxed circular HBV DNA (RC-DNA) versus untreated control", "setting": "HBV replication [1]", "value": "no reduction"},
      {"measurement": "Inactivation of virus", "setting": "feline herpesvirus-1", "value": "can inactivate"},
      {"measurement": "Inhibition of secretion of HBV particles containing LHBs in culture medium", "setting": "[2]", "value": "3- to 4 fold"},
      {"measurement": "Inactivation of virus", "setting": "equine herpesvirus-4", "value": "can inactivate"},
      {"measurement": "Reduction of HBV virion levels in culture medium", "setting": "hepatitis B virus (HBV)", "value": "~ 3 CT"},
      {"measurement": "Fold HBV reduction", "setting": "hepatitis B virus (HBV); 6 days", "value": 6, "unit": "Fold"},
      {"measurement": "IC50", "setting": "hepatitis B virus (HBV); Hepatitis B virus, read-out: IC50 against HBV", "value": 1, "unit": "µM"}
    ]},
    {"smiles": "C[C@@H]1C/C=C/C=C/C=C/C=C/[C@H](O[C@@H]2O[C@H](C)[C@@H](O)[C@H](N)[C@@H]2O)C[C@@H]2O[C@](O)(C[C@@H](O)C[C@H]3O[C@@H]3/C=C/C(=O)O1)C[C@H](O)[C@H]2C(=O)O", "note": "[Natamycin]", "values": [
      {"measurement": "Fold HBV reduction", "setting": "hepatitis B virus (HBV); 6 days", "value": 4, "unit": "Fold"}
    ]},
    {"smiles": "C=Cc1c(C)c2cc3nc(c4c5[n-]c(cc6nc(cc1[n-]2)C(C)=C6CC)c(C)c5C(=O)[C@@H]4C(=O)OC)[C@@H](CCC(=O)O)[C@@H]3C.[Mg+2]", "note": "[Chlorophyllide]", "values": [
      {"measurement": "Inactivation of virus", "setting": "influenza virus", "value": "inactivate"},
      {"measurement": "Formation and secretion of nucleocapsids", "setting": "HBV virions", "value": "not affected"},
      {"measurement": "Viral particles in cell culture medium", "setting": "HBV virions", "value": "reduces viral particles in the cell culture medium in a dose-dependent manner"},
      {"measurement": "Reduction of HBV virion levels in culture medium", "setting": "hepatitis B virus (HBV)", "value": "~ 2 CT"},
      {"measurement": "Fold HBV reduction", "setting": "hepatitis B virus (HBV); 6 days", "value": 4, "unit": "Fold"},
      {"measurement": "RC or SS DNA levels (cellular HBV DNA)", "setting": "HBV replication [3]", "value": "did not repress"},
      {"measurement": "Inactivation of virus", "setting": "Varicella Zoster Virus", "value": "inactivate"}
    ]},
    {"smiles": "O=C(c1ccc(OCCN2CCCCC2)cc1)c1c(-c2ccc(O)cc2)sc2cc(O)ccc12", "note": "[Raloxifene]", "values": [
      {"measurement": "Fold HBV reduction", "setting": "hepatitis B virus (HBV); 6 days", "value": 3.5, "unit": "Fold"}
    ]}
  ]
}
